Laboratory results from ChEMBL document CHEMBL4152289, “Novel 8-nitroquinolin-2(1H)-ones as NTR-bioactivated antikinetoplastid molecules: Synthesis, electrochemical and SAR study” (Eur J Med Chem, 2018).

Columns and labels:
[1] = Electrochemical behavior of the compound assessed as redox potential corrected toward normal hydrogen electrode at 10^-3 mol/L by cyclic voltammetry; conditions: 1000 µM
[2] = test system: Leishmania infantum; experiment: microbe, parasite or virus in culture; format: functional, organism-based; conditions: MHOM/MA/67/ITMAP-263, 48 h
[3] = test system: Trypanosoma brucei brucei; experiment: Antitrypanosomal activity against trypomastigote stage of Trypanosoma brucei brucei AnTat 1.9 assessed as decrease in parasite viability after 69 hrs by Alamar Blue assay; format: functional, organism-based; conditions: AnTat 1.9, 69 h
[4] = test system: HepG2; experiment: Cytotoxicity against human HepG2 cells assessed as decrease in cell viability after 72 hrs by MTT assay; conditions: hepg2, 72 h
[5] = test system: THP-1; experiment: Cytotoxicity against human THP1 cells assessed as decrease in cell viability after 72 hrs by MTT assay; format: cell-based; conditions: thp-1, 72 h
In short: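 PMA-differentiated THP-1 (50 ng/mL final), 10⁶ cells/mL in complete RPMI, 48 h. Compounds in DMSO (<0.5% v/v) for 72 h at 37 °C. MTT 0.5 mg/mL for 2 h, formazan dissolved in DMSO, A570 with 630 nm reference. Viability expressed as percent of untreated control; doxorubicin as positive control; 50% cytotoxic concentration from dose–response curve.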

[6] = test system: Leishmania donovani; experiment: Antileishmanial activity against amastigote stage of Leishmania donovani MHOM/IN/00/DEVI infected in human THP1 cells assessed as inhibition of parasite infection after 120 hrs by Giemsa staining-based microscopic method; format: functional, organism-based; conditions: THP-1, 120 h
In short: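 THP-1 cells differentiated with PMA (50 ng/mL final), 48 h at 37 °C, 6% CO2, then infected 10:1 with promastigotes acid-primed 24 h at 27 °C in Schneider 20% FCS pH 5.4. After 24 h, compounds in DMSO (<0.5% v/v) added in duplicate for 120 h. Methanol fixation and Giemsa staining; ≥200 cells counted. IC50 is the concentration halving infected macrophages, nonlinear regression, mean of three independent experiments.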

[7] = test system: Leishmania donovani; experiment: Antileishmanial activity against wild type promastigote stage of Leishmania donovani LdBOB assessed as inhibition of parasite growth after 72 hrs by resazurin assay; format: functional, organism-based
In short: (§1)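 LdBOB promastigotes (from MHOM/SD/62/1S-CL2D) grown at 26 °C in modified M199. NTR1- and NTR2-overexpressing lines kept in nourseothricin 100 µg/mL. Triplicate 10 mL cultures seeded at 5 × 10⁴ parasites/mL and exposed to drug for 72 h. 50 µM resazurin added, fluorescence (ex 528/em 590 nm) read after 4 h. Background-corrected data fitted to two-parameter EC50 equation. Experiments were run at least twice; values are mean plus standard deviation.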

[8] = test system: Leishmania donovani; experiment: Antileishmanial activity against promastigote stage of Leishmania donovani LdBOB over-expressing NTR1 assessed as inhibition of parasite growth after 72 hrs by resazurin assay; format: functional, organism-based; in short: as §1
[9] = test system: Leishmania donovani; experiment: Antileishmanial activity against promastigote stage of Leishmania donovani LdBOB over-expressing NTR2 assessed as inhibition of parasite growth after 72 hrs by resazurin assay; format: functional, organism-based; in short: as §1
[10] = test system: Trypanosoma brucei brucei; experiment: Antitrypanosomal activity against trypomastigote stage of Trypanosoma brucei brucei S427 over-expressing NTR1 assessed as parasite growth inhibition after 72 hrs by haemocytometer; format: functional, organism-based; conditions: S427, 72 h
[11] = test system: Trypanosoma brucei brucei; experiment: Antitrypanosomal activity against wild type trypomastigote stage of Trypanosoma brucei brucei S427 assessed as parasite growth inhibition after 72 hrs by haemocytometer; format: functional, organism-based; conditions: S427, 72 h
[12] = test system: Leishmania donovani; experiment: Selectivity ratio of IC50 for wild type promastigote stage of Leishmania donovani LdBOB to IC50 for promastigote stage of Leishmania donovani LdBOB over-expressing NTR1; format: functional
[13] = Half life in CD1 mouse liver microsomes by LC-MS method; format: ADME, microsome
In short: (§2)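 Duplicate incubations with female CD-1 mouse microsomes at 37 °C in 50 mM phosphate pH 7.4 with MgCl2 5 mM, NADP 1 mM, G6PDH 0.4 U/mL and glucose-6-phosphate 5 mM. Samples at 0, 5, 10, 20, 30 and 40 min quenched with 4 vol acetonitrile containing internal standard, then LC-MS/MS.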

[14] = target: T1, serum albumin (Homo sapiens, UniProt P02768); experiment: Binding affinity to human serum albumin after 4 hrs by LC-MS method; format: ADME; conditions: read-out: PB (converted)
[15] = test system: Salmonella typhimurium; experiment: Mutagenicity in Salmonella typhimurium TA97a at […] preincubated for 1 hr with S9 mix followed by addition of molten top agar and measured 48 hrs post dark incubation by Ames test; format: toxicity, organism-based; conditions: salmonella enterica subsp. enterica serovar typhimurium
[16] = test system: Salmonella typhimurium; experiment: Mutagenicity in Salmonella typhimurium TA98 at […] preincubated for 1 hr with S9 mix followed by addition of molten top agar and measured 48 hrs post dark incubation by Ames test; format: toxicity, organism-based; conditions: salmonella enterica subsp. enterica serovar typhimurium
[17] = test system: Salmonella typhimurium; experiment: Mutagenicity in Salmonella typhimurium TA100 at […] preincubated for 1 hr with S9 mix followed by addition of molten top agar and measured 48 hrs post dark incubation by Ames test; format: toxicity, organism-based; conditions: salmonella enterica subsp. enterica serovar typhimurium
[18] = test system: Salmonella typhimurium; experiment: Mutagenicity in Salmonella typhimurium TA102 at […] preincubated for 1 hr with S9 mix followed by addition of molten top agar and measured 48 hrs post dark incubation by Ames test; format: toxicity, organism-based; conditions: salmonella enterica subsp. enterica serovar typhimurium
[19] = test system: HepG2; experiment: Genotoxicity in human HepG2 cells at 1 to 40 uM after 2 to 72 hrs by comet assay; format: toxicity, cell-based; conditions: hepg2, 40 µM
In short: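 Alkaline comet assay in HepG2 cells exposed 2 or 72 h to 1, 10, 20 or 40 µM. Cells embedded in 0.7% low-melting agarose, lysed 18 h at 4 °C at pH 10, electrophoresed 24 min at 0.8 V/cm at pH >13, then SYBR Gold stained. % tail DNA is the median of 200 cells (50 per deposit, 4 deposits). 1 mM methylmethanesulfonate as positive control.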

[20] = Metabolic stability in CD1 mouse liver microsomes at 5 mins by LC-MS method; format: ADME, microsome; in short: as §2
[21] = Metabolic stability in CD1 mouse liver microsomes at 10 mins by LC-MS method; format: ADME, microsome; in short: as §2
[22] = Metabolic stability in CD1 mouse liver microsomes at 20 mins by LC-MS method; format: ADME, microsome; in short: as §2
[23] = Metabolic stability in CD1 mouse liver microsomes at 30 mins by LC-MS method; format: ADME, microsome; conditions: 0.5 h; in short: as §2
[24] = Metabolic stability in CD1 mouse liver microsomes at 40 mins by LC-MS method; format: ADME, microsome; in short: as §2
[25] = target: Albumin (Homo sapiens, UniProt P02768); experiment: (§3) Binding affinity to human serum albumin assessed as fraction unbound after 4 hrs by LC-MS method; format: ADME; conditions: isolated protein, 4 h
[26] = target: T1, serum albumin; experiment: as §3; format: ADME; conditions: human serum albumin

T1 sequence (P02768 whole entry): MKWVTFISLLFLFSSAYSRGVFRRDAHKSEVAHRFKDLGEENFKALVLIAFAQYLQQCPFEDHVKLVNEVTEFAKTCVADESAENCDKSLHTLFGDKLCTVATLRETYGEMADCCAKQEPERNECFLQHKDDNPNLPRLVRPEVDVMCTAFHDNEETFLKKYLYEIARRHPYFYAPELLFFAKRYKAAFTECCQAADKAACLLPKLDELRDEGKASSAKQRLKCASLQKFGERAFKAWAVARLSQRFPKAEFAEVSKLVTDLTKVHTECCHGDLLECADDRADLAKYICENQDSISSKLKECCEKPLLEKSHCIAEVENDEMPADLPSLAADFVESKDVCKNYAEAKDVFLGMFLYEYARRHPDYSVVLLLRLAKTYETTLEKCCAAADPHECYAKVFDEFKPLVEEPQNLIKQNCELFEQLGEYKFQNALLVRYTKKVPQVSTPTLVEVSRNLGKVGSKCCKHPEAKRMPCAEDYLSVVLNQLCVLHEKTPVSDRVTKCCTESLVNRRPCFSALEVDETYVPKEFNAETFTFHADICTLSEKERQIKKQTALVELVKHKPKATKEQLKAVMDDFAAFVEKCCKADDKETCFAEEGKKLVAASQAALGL
Albumin, sequence (P02768 whole entry): as above

O=c1[nH]c2c([N+](=O)[O-])cccc2cc1Br
Activity [1]: -0.45 V | IC50 [2]: 7.1 µM | IC50 [3]: 1.9 µM | CC50 [4]: 92 µM | CC50 [5]: 72 µM | IC50 [6]: 18 µM | IC50 [7]: 5.9 µM | IC50 [8]: 0.47 µM | IC50 [9]: 4.6 µM | IC50 [10]: 3.9 µM | IC50 [11]: 17.7 µM | Ratio IC50 [12]: 10 | t1/2 [13]: > 40 min | fraction unbound at 4 h [14]: 0.078 | Activity ([15]; 250 µM): Toxic | Activity ([15]; 2500 µM): Toxic | Activity ([16]; 250 µM): Toxic | Activity ([16]; 2500 µM): Toxic | Activity ([17]; 250 µM): Toxic | Activity ([17]; 2500 µM): Toxic | Activity ([18]; 250 µM): Non-Toxic | Activity ([18]; 2500 µM): Toxic | Activity [19]: Non-Toxic | Stability [20]: 861 pmol/mL | Stability [21]: 869 pmol/mL | Stability [22]: 802 pmol/mL | Stability [23]: 780 pmol/mL | Stability [24]: 772 pmol/mL | logFu [25]: -1.11 | fraction unbound at 4 h [26]: 0.078
